The values below come from ChEMBL document CHEMBL4342528, “Discovery of a First-in-Class Protein Arginine Methyltransferase 6 (PRMT6) Covalent Inhibitor” (J Med Chem, 2020).

pIC50: −log10 of the molar value. Active and inactive are the calls of the source. No cut-off for these calls is given here. A value given as a limit tells only on which side of the number the result lay.

Series [1] concerns the target T1, Protein arginine N-methyltransferase 8 (Homo sapiens, UniProt Q9NR22). Put plainly: Inhibition of PRMT8 (unknown origin) assessed as reduction in incorporation of [3H]-labeled methyl group into biotinylated substrate using [3H-SAM] at 50 uM incubated for 1 hr by scintillation proximity assay relative to control. Put shortly:
(§1)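 Panel of 33 methyltransferases (22 PKMTs, 3 DNMTs, 8 PRMTs), each tested at 10 and 50 μM compound. Activity was read as ³H-methyl transfer from ³H-SAM in a radiometric assay done as previously described.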
Target sequence in this assay (Q9NR22 2-394 limits assumed): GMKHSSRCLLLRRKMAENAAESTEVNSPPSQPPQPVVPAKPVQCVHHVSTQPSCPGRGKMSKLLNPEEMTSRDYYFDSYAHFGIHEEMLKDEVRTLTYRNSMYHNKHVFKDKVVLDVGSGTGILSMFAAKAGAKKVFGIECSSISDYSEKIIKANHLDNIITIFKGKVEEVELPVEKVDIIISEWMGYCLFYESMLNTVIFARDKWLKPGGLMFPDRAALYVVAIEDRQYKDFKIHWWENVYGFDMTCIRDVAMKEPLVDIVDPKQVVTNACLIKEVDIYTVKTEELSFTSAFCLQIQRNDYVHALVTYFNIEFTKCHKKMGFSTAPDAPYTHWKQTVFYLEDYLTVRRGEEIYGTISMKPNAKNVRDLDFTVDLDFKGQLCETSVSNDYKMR
(In general: Scintillation proximity formats need no separation of bound from free tracer.)

Another series concerns PNT2. The series is described as follows: Toxicity in human PNT2 cells assessed as reduction in cell viability up to 20 uM incubated for 3 days by CCK8 assay. As to conditions: pnt2, 72 h. In kind it is cell-based. Put shortly: (§2)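 Cells seeded 1×10^4 per well in triplicate, treated after 24 h with serial dilutions from 20 μM for 3 days; CCK-8 (WST-8) added, 4 h at 37 °C, absorbance at 450 nm; mean ± SD of three replicate experiments.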
Background: Tetrazolium dyes change colour on reduction, which living cells bring about.

For series [2], the target named is T2, Protein arginine N-methyltransferase 3 (Homo sapiens, UniProt O60678). The series is described as follows: Inhibition of PRMT3 (unknown origin) expressed in HEK293T cells were co-transfected with GFP-tagged histone H4 peptide assessed as reduction in H4R3 arginine asymmetric dimethylation at 0.2 to 20 uM incubated for 20 hrs. The series is classed as cell-based.
Target sequence in this assay (O60678 2-531 limits assumed): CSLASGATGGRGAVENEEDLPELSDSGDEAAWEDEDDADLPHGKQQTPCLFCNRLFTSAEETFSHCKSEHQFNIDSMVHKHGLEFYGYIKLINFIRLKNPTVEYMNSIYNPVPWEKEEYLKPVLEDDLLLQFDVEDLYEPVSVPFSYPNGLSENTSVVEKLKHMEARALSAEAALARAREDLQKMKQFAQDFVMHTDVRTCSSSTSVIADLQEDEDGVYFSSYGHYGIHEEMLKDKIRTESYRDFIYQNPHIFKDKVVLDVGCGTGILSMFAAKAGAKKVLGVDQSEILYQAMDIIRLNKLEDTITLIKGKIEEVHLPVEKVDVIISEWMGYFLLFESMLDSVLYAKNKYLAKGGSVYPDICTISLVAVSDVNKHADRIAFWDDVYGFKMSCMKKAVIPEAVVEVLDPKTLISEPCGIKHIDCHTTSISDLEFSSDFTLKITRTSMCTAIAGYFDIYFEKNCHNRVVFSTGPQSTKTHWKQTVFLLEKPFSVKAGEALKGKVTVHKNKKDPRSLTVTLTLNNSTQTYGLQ

In series [3] the target is T3, Histone-arginine methyltransferase CARM1 (Homo sapiens, UniProt Q86X55).
T3 sequence (Q86X55 whole entry): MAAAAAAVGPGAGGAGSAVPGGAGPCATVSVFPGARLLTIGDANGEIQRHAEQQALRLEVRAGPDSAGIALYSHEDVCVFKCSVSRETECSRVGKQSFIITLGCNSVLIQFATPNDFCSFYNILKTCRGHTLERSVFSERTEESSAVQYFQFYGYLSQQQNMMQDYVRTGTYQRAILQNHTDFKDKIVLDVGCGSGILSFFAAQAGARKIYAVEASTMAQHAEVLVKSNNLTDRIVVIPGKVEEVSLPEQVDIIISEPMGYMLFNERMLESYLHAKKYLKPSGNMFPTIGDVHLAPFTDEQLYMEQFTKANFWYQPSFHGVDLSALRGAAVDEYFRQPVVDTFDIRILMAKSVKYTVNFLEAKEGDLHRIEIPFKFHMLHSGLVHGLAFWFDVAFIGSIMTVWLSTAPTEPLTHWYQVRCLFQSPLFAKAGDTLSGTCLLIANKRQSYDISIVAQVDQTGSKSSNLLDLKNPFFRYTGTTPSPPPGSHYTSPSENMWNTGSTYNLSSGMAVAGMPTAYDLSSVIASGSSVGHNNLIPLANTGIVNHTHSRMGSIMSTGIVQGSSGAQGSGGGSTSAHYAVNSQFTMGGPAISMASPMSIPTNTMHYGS
The series is described as follows: Inhibition of human PRMT4 using [3H]SAM as donor and [3H]methylated biotin-labeled peptide as substrate by scintillation proximity assay. Put shortly: (§3)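 Compound titrated into the reaction; 1 h enzyme–compound preincubation stated for PRMT6. Methylated peptide captured on streptavidin/scintillant-coated plates and counted (cpm). IC50 from concentration–response, triplicate, mean ± SD.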

Series [4] deals with T2, Protein arginine N-methyltransferase 3. The series is described as follows: Inhibition of PRMT3 (unknown origin) assessed as reduction in incorporation of [3H]-labeled methyl group into biotinylated substrate using [3H-SAM] at 10 uM incubated for 1 hr by scintillation proximity assay. Put shortly: as §1
Target sequence in this assay (O60678 2-531 limits assumed): as the sequence (O60678 2-531 limits assumed) above
The target is the same in series [5]. Put plainly: Inhibition of human PRMT3 using [3H]SAM as donor and [3H]methylated biotin-labeled peptide as substrate by scintillation proximity assay. An outline of the steps:
as §3
Target sequence in this assay (O60678 whole entry): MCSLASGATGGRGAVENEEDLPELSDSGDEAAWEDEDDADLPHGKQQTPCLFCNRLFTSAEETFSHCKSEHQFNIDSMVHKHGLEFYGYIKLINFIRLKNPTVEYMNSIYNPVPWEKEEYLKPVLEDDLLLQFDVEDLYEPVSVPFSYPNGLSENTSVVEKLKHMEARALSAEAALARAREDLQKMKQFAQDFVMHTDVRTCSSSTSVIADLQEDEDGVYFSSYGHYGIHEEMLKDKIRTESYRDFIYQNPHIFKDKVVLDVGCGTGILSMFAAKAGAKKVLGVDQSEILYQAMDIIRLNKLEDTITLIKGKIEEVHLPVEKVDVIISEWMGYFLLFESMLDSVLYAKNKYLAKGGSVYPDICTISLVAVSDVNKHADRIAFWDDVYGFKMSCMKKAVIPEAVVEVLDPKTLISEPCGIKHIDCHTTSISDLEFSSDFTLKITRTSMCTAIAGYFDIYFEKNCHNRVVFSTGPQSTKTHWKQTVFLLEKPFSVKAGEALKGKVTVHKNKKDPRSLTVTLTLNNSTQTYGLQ

Series [6] has as its target T4, Protein arginine N-methyltransferase 1 (Homo sapiens, UniProt Q99873). Put plainly: Inhibition of PRMT1 in human MCF7 cells assessed as reduction in H4R3me2a levels incubated for 2 days by fluorescence based assay. In kind it is cell-based. An outline of the steps: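 MCF7 cells with endogenous PRMT1 were treated with compound for 2 days, with MS023 (1 μM) as positive control. The H4R3me2a fluorescence signal was normalized to H4 and fitted nonlinearly to give IC50.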

The target in series [7] is T5, Protein arginine N-methyltransferase 6 (Homo sapiens, UniProt Q96LA8). The series is described as follows: Time dependent inhibition of human PRMT6 pre-incubated for 1 to 30 mins using [3H]SAM as donor and [3H]methylated biotin-labeled peptide as substrate by scintillation proximity assay.
Target sequence in this assay (Q96LA8 whole entry, looked up): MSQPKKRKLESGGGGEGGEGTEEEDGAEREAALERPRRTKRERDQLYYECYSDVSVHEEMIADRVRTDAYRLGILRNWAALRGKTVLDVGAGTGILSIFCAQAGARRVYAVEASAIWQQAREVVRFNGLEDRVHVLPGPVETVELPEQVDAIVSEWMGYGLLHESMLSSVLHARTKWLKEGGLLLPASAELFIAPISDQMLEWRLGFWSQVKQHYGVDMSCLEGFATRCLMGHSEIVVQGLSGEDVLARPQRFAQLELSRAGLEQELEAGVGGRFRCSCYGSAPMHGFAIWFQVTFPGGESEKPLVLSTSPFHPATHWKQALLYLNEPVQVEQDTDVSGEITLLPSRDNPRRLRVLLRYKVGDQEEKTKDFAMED
Series [8] has as its target T5, Protein arginine N-methyltransferase 6. Put plainly: […] inhibition of human PRMT6 pre-incubated for 1 to 30 mins using [3H]SAM as donor and [3H]methylated biotin-labeled peptide as substrate by scintillation proximity assay.
Target sequence in this assay (Q96LA8 whole entry, looked up): as above
Series [9] has the same target. Put plainly: Inhibition of PRMT6 (unknown origin) assessed as reduction in incorporation of [3H]-labeled methyl group into biotinylated substrate using [3H-SAM] at 10 uM incubated for 1 hr by scintillation proximity assay. Put shortly:
as §1
Target sequence in this assay (Q96LA8 whole entry, looked up): as above

For series [10], the target named is T1, Protein arginine N-methyltransferase 8. The series is described as follows: Inhibition of human PRMT8 using [3H]SAM as donor and [3H]methylated biotin-labeled peptide as substrate by scintillation proximity assay. An outline of the steps:
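Radiometric SPA: ³H-methyl transfer from ³H-SAM to biotin-labeled peptide, captured on streptavidin/scintillant-coated plate, counts per minute read; substrate and cofactor each at their Km for the enzyme; compound titrated; IC50 from triplicate determinations, mean ± SD.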
Target sequence in this assay (Q9NR22 whole entry): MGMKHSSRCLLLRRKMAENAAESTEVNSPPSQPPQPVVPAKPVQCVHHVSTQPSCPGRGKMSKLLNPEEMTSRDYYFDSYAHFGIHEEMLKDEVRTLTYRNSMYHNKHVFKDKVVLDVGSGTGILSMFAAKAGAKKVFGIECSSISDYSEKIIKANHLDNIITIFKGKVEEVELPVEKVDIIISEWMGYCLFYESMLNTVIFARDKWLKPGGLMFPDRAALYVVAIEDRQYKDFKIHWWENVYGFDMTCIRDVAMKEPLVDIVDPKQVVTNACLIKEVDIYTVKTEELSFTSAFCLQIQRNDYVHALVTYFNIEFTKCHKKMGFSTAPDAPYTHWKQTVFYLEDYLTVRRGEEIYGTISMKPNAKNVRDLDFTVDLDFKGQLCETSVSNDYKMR

Series [11] addresses T6, Histone-arginine methyltransferase CARM1 (Homo sapiens) (UniProt Q86X55).
T6 sequence (whole entry): T3 sequence (Q86X55 whole entry)
The series is described as follows: Inhibition of PRMT4 (unknown origin) assessed as reduction in incorporation of [3H]-labeled methyl group into biotinylated substrate using [3H-SAM] at 10 uM incubated for 1 hr by scintillation proximity assay. An outline of the steps: as §1

For series [12], the target named is T2, Protein arginine N-methyltransferase 3. The series is described as follows: Inhibition of PRMT3 (unknown origin) assessed as reduction in incorporation of [3H]-labeled methyl group into biotinylated substrate using [3H-SAM] at 50 uM incubated for 1 hr by scintillation proximity assay relative to control. Put shortly: as §1
Target sequence in this assay (O60678 2-531 limits assumed): as the sequence (O60678 2-531 limits assumed) above
The target in series [13] is T5, Protein arginine N-methyltransferase 6. Put plainly: Inhibition of PRMT6 (unknown origin) assessed as reduction in incorporation of [3H]-labeled methyl group into biotinylated substrate using [3H-SAM] at 50 uM incubated for 1 hr by scintillation proximity assay relative to control. Put shortly:
as §1
Target sequence in this assay (Q96LA8 whole entry, looked up): as the sequence (Q96LA8 whole entry, looked up) above

The target is the same in series [14]. The series is described as follows: Covalent binding affinity to human PRMT6 assessed as covalent adduct. formation at 300 uM pre-incubated for 1 hr by mass spectrometry. An outline of the steps: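 PRMT protein at 15 μM was incubated 1 h at room temperature with a 20-fold molar excess of inhibitor (300 μM). The reaction was quenched with 0.1% aqueous TFA, separated by HPLC (5–95% acetonitrile in water) and analysed by ESI time-of-flight LC/MS for protein–ligand adduct mass.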
Target sequence in this assay (Q96LA8 whole entry, looked up): as above

The target of series [15] is T1, Protein arginine N-methyltransferase 8. The series is described as follows: Inhibition of PRMT8 (unknown origin) assessed as reduction in incorporation of [3H]-labeled methyl group into biotinylated substrate using [3H-SAM] at 10 uM incubated for 1 hr by scintillation proximity assay. Put shortly:
as §1
Target sequence in this assay (Q9NR22 2-394 limits assumed): as the sequence (Q9NR22 2-394 limits assumed) above

The subject of a further series is MCF7. The series is described as follows: Toxicity in human MCF7 cells assessed as reduction in cell viability up to 20 uM incubated for 3 days by CCK8 assay. The series is classed as cell-based. As to conditions: mcf7, 72 h. An outline of the steps:
as §2

In series [16] the target is T5, Protein arginine N-methyltransferase 6. The series is described as follows: Inhibition of Flag-tagged PRMT6 (unknown origin) expressed in HEK293 cells at 0.1 to 10 uM incubated for 20 hrs assessed as reduction in H3R2me2a levels. The series is classed as cell-based.
Target sequence in this assay (Q96LA8 whole entry, looked up): as the sequence (Q96LA8 whole entry, looked up) above
Series [17] shares this target. Put plainly: Inhibition of human PRMT6 using [3H]SAM as donor and [3H]methylated biotin-labeled peptide as substrate by scintillation proximity assay. As to conditions: read-out: IC50. An outline of the steps:
as §3
Target sequence in this assay (Q96LA8 whole entry): as the sequence (Q96LA8 whole entry, looked up) above

A further series deals with HEK-293T. Put plainly: Toxicity in HEK293T cells assessed as reduction in cell viability up to 20 uM incubated for 3 days by CCK8 assay. The series is classed as cell-based. As to conditions: human, 72 h. Put shortly: as §2
The target in series [18] is T6, Histone-arginine methyltransferase CARM1 (Homo sapiens). The series is described as follows: Inhibition of PRMT4 (unknown origin) assessed as reduction in incorporation of [3H]-labeled methyl group into biotinylated substrate using [3H-SAM] at 50 uM incubated for 1 hr by scintillation proximity assay relative to control. An outline of the steps: as §1
The target in series [19] is T4, Protein arginine N-methyltransferase 1. The series is described as follows: Inhibition of human PRMT1 using [3H]SAM as donor and [3H]methylated biotin-labeled peptide as substrate by scintillation proximity assay.
Target sequence in this assay (Q99873 whole entry): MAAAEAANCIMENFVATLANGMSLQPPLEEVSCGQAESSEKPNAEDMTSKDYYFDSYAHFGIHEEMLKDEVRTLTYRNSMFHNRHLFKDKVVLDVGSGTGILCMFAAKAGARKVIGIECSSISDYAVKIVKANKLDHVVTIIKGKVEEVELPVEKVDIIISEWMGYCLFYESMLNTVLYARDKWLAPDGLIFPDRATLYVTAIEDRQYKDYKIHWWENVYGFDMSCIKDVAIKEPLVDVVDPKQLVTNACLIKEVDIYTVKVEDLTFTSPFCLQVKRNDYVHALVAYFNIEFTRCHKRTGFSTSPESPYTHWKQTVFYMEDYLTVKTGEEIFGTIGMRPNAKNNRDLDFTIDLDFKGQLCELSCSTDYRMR
In series [20] the target is T6, Histone-arginine methyltransferase CARM1 (Homo sapiens). Put plainly: Inhibition of PRMT4 in human MCF7 cells assessed as reduction in BAF155 asymmetric dimethylation at 0.2 to 20 uM incubated for 2 days. In kind it is cell-based.
Series [21] shares this target. Put plainly: Inhibition of PRMT4 in human MCF7 cells assessed as reduction in BAF155 asymmetric dimethylation at 2.2 to 20 uM incubated for 2 days. In kind it is cell-based.
Series [22] has as its target T2, Protein arginine N-methyltransferase 3. The series is described as follows: Inhibition of PRMT3 (unknown origin) expressed in HEK293T cells were co-transfected with GFP-tagged histone H4 peptide assessed as reduction in H4R3 arginine asymmetric dimethylation at 2.2 to 20 uM incubated for 20 hrs. In kind it is cell-based.
Target sequence in this assay (O60678 2-531 limits assumed): as the sequence (O60678 2-531 limits assumed) above
The target of series [23] is T6, Histone-arginine methyltransferase CARM1 (Homo sapiens). Put plainly: Inhibition of PRMT4 in human MCF7 cells assessed as reduction in BAF155 asymmetric dimethylation at 2 uM incubated for 2 days. In kind it is cell-based.
The target of series [24] is T5, Protein arginine N-methyltransferase 6. Put plainly: Inhibition of Flag-tagged PRMT6 (unknown origin) expressed in HEK293 cells at 2 uM incubated for 20 hrs assessed as reduction in H3R2me2a levels. In kind it is cell-based.
A short description of series [25]: Inhibition of type 1 PRMT (unknown origin). More on the design: species or system Homo sapiens.

Usually inhibition stands for the percentage by which the read-out fell short of the control. Usually pIC50 stands for the IC50 on a negative log10 scale, so that one unit is a factor of ten.

Consider `CCC(=O)Nc1cccc(-c2c[nH]cc2CN(C)CCN)c1`, for which the inhibition was > 80% in series [1]; > 40% in series [4]; “Dose-dependent effect” in [6]; > 40% in series [9]; > 40% in [11]; > 80% in series [12]. Besides, the inhibition in series [13] was > 80%; in series [15] it was > 40%; in series [18], > 80%. Moreover, the Activity result with PNT2, in the series on MCF7 and in the series on HEK-293T was “Non-Toxic” throughout. Further, the inhibition result in [2] and in series [20] was “inactive” each time. Besides, the pIC50 in series [3] is 5.70; in series [5] it was 4.82; in series [6], 5.17; in [10], 6.89; in [17], 7.55; in series [19], 6.77. Besides, the TDI entry in series [7] is “inactive”. In addition, the inhibition result in [8] and in series [16] was “Active” throughout. Moreover, in series [14], the outcome was inactive.
Take `C=CC(=O)Nc1cccc(-c2c[nH]cc2CN(C)CCO)c1`: the inhibition entry in [21], in series [22] and in series [16] was “inactive” throughout. Moreover, the Activity result with PNT2, in the series with MCF7 and with HEK-293T was “Non-Toxic” throughout. For the same molecule, the negative logarithm of the IC50 (pIC50) is 4.29 in series [3], < 3.70 in [5], 4.64 in series [10] and 5.01 in [17]. Also, the inhibition in series [9] stood at 50%; in [13], 80%. Also, the outcome in [14] was inactive.
Consider `CNCCN1CCC(c2cc(CN(C)C(=O)c3cccc(Oc4ccccc4)c3)ccn2)CC1`, for which the inhibition result in series [23] was “Active”.
Take `CC(C)Oc1ccc(-c2c[nH]cc2CN(C)CCN)cc1`: in [24], the inhibition entry was “Active”. Also, in [25], the pIC50 is 6.92 to 8.40.
